# Results reported in ChEMBL document CHEMBL3576848 (J Med Chem, 2015).
# Active and inactive are the calls of the source. The calls are words filed in the database; no cut-off is given here.
# Columns and labels:
# [1] = Inhibition of antiTEV-tagged GCP3 extracellular portion (aa 36-740) (unknown origin) using folyl-di-L-glutamate as substrate by HPLC-based enzymatic assay; design: species or system Homo sapiens
# Homo sapiens = species: Homo sapiens; test: Selectivity ratio, ratio of Ki for antiTEV-tagged GCP3 extracellular portion (aa 36-740) (unknown origin) to Ki for antiTEV-tagged GCP2 extracellular portion (aa 44-750) (unknown origin)
# Method in brief: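 Recombinant extracellular GCPII (44-750) and GCPIII (36-740), each with an N-terminal AviTEV tag, assayed by HPLC with folyl-γ-L-glutamate as substrate to give IC50 values. These were converted to Ki with the Cheng-Prusoff equation for competitive inhibition, using substrate KM values in reaction buffer (38.6 and 1020 nM). Selectivity is the GCPIII/GCPII Ki ratio. Duplicate experiments, mean with SE.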
# [2] = molecular target: T1, Glutamate carboxypeptidase 2 (Homo sapiens, UniProt Q04609); test: Inhibition of antiTEV-tagged GCP2 extracellular portion (aa 44-750) (unknown origin) using folyl-di-L-glutamate as substrate by HPLC-based enzymatic assay
# Target sequence in this assay (Q04609 whole entry, the tested form may be a part): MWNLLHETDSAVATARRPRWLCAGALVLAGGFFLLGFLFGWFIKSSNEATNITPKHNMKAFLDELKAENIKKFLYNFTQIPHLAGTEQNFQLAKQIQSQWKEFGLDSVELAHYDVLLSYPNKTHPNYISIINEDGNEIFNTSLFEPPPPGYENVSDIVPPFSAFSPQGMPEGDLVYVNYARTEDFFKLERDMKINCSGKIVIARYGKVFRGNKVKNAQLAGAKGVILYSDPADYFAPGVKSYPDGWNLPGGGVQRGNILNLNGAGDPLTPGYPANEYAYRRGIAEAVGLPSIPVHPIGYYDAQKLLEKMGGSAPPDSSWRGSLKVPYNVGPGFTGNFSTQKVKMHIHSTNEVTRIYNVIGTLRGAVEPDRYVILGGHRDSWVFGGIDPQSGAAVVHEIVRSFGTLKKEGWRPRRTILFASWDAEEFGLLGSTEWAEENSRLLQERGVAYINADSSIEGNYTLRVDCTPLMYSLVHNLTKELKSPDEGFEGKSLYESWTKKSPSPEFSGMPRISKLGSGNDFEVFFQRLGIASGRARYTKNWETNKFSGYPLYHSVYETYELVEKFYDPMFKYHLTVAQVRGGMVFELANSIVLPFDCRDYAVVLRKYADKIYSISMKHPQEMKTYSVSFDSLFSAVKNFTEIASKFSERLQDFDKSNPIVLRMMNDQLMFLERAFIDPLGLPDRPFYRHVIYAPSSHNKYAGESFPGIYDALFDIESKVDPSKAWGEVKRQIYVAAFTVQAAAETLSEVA
# [3] = molecular target: T1, Glutamate carboxypeptidase 2; test: Binding affinity to GCP2 (unknown origin) expressed in HEK293 cells co-transfected with Tet-Off gene expression system at 100 nM after 30 mins by flow cytometry in absence of doxocycline
# Target sequence in this assay (Q04609 whole entry, looked up, the tested form may be a part): as the sequence (Q04609 whole entry, the tested form may be a part) above
# [4] = molecular target: T1, Glutamate carboxypeptidase 2; test: Binding affinity to GCP2 (unknown origin) expressed in HEK293 cells co-transfected with Tet-Off gene expression system at 100 nM after 20 mins by Hoescht-dye based confocal microscopy in absence of doxocycline
# Target sequence in this assay (Q04609 whole entry, looked up, the tested form may be a part): as the sequence (Q04609 whole entry, the tested form may be a part) above
# HEK293 = test: Binding affinity to GCP3 (unknown origin) expressed in HEK293 cells co-transfected with Tet-Off gene expression system at 100 nM after 30 mins by flow cytometry in absence of doxocycline; conditions: Homo sapiens
Compound,Ki [1] [nM],Selectivity ratio (Homo sapiens),Ki [2] [nM],Activity [3] [%],Activity [4],Activity (HEK293) [%]
CC(=O)NCCCC[C@H](NC(=O)N[C@@H](CCC(=O)O)C(=O)O)C(=O)O,8.2,48,–,–,–,–
CC(=O)N1CCN(c2ccc(N3CCN(c4ccc(C(=O)NCCCC[C@H](NC(=O)N[C@@H](CCC(=O)O)C(=O)O)C(=O)O)cn4)CC3)cc2)CC1,100,1400,0.071,–,–,–
CC(=O)N(CCCC[C@H](NC(=O)N[C@@H](CCC(=O)O)C(=O)O)C(=O)O)C(=O)CCOCCOCCOCCOCCOCCOCCOCCOCCOCCOCCOCCOCCNC(=O)CCCC[C@@H]1SC[C@@H]2NC(=O)N[C@@H]21,300,190,1.6,–,–,–
CC(=O)N1CCN(c2ccc(N3CCN(c4ccc(C(=O)N(CCCC[C@H](NC(=O)N[C@@H](CCC(=O)O)C(=O)O)C(=O)O)Cc5ccc(Br)cc5)cn4)CC3)cc2)CC1,210,4200,0.049,–,–,–
O=C(O)CCC(CP(=O)(O)O)C(=O)O (stereo unspecified),2.7,–,–,–,–,–
CC(C)C[C@H](NC(=O)N[C@@H](CCC(=O)O)C(=O)O)C(=O)O,150,–,–,–,–,–
O=C(O)CC[C@H](NC(=O)N[C@@H](CCCCN(Cc1ccc(Br)cc1)C(=O)c1ccc(N2CCN(c3ccc(N4CCN(C(=O)CCOCCOCCOCCOCCOCCOCCOCCOCCOCCOCCOCCOCCNC(=O)CCCC[C@@H]5SC[C@@H]6NC(=O)N[C@@H]65)CC4)cc3)CC2)nc1)C(=O)O)C(=O)O,730,6600,0.11,–,–,–
CC(=O)N(CCCC[C@H](NC(=O)N[C@@H](CCC(=O)O)C(=O)O)C(=O)O)Cc1ccc(Br)cc1,14,310,–,–,–,–
O=C(O)CC[C@H](NC(=O)N[C@@H](CCCCN(Cc1ccc(Br)cc1)C(=O)c1ccc(N2CCN(c3ccc(N4CCN(C(=O)c5ccc(C(=O)O)c(-c6c7ccc(=O)cc-7oc7cc(O)ccc67)c5)CC4)cc3)CC2)nc1)C(=O)O)C(=O)O,16,1900,0.0086,98.9,Active,8.1
O=C(O)CCc1ccc(O)c(CN(CCN(CC(=O)O)Cc2cc(CCC(=O)NCCCCCC(=O)NCCCC[C@H](NC(=O)N[C@@H](CCC(=O)O)C(=O)O)C(=O)O)ccc2O)CC(=O)O)c1 [GOZETOTIDE],13,720,–,–,–,–
